M4 ag = human M4 muscarinic receptor agonists, primary screen, CHO-K1 cells, Fluo-8 calcium fluorescence; CHO-K1 hM4/Gqi5; vehicle 0%, full acetylcholine response 100%; activation, % at 3 µM; 360,000 tested, 0.14% active; AID 624127, 2012;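 active = activation above the run mean over all test wells plus 3 SD, cut at about 32% in these data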;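 also: peak over basal fluorescence ratio per well then scaled between controls; 0% = DMSO wells and 100% = acetylcholine at EC100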
M5 PAM = human M5 muscarinic receptor positive allosteric modulators, primary screen, CHO-K1 cells, Fluo-8 calcium fluorescence | Muscarinic acetylcholine receptor M5 (Homo sapiens), P08912 | CHO-K1 hM5, ACh EC20 PAM; 0% = ACh EC20, 100% = ACh EC100 | activation, % at 3 µM | 360,000 tested, 0.3% active | AID 624038, 2012;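 active = activation above the run cutoff, the mean activation of all test compounds plus 3 SD, cut at about 18% in these data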
Target sequence (P08912 whole entry, looked up): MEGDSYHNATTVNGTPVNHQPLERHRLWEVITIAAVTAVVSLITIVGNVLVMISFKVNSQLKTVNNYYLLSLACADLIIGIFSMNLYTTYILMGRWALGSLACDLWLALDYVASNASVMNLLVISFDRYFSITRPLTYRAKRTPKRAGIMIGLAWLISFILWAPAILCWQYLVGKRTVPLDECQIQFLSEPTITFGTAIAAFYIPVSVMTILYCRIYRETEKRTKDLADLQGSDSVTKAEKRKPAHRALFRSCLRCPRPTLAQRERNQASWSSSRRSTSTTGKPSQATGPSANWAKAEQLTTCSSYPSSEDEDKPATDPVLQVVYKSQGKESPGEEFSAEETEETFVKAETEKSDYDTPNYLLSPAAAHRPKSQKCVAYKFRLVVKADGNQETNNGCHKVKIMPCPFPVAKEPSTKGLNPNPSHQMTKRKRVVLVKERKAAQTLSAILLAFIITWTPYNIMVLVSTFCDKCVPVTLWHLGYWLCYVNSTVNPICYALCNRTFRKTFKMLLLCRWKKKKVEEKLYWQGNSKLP
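Assay system: CHO-K1 hM5 cells / Incubation: Fluo-8 loading 80 min at 37 °C plus 30 min room temperature / Technique: Fluo-8 calcium dye fluorescence, kinetic read / Repeats: single replicate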
M4 PAM = human M4 muscarinic receptor positive allosteric modulators, primary screen, CHO-K1 cells, Fluo-8 calcium fluorescence | Muscarinic acetylcholine receptor M4 (Homo sapiens), P08173 | CHO-K1 hM4/Gqi5, ACh EC20; 0% = ACh EC20, 100% = maximal ACh | activation, % at 3 µM | 360,000 tested, 0.4% active;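 active = activation above its plate's cutoff, the mean activation of sample wells plus 3 SD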
M5 ag = human M5 muscarinic receptor agonists, primary screen, CHO-K1 cells, Fluo-8 calcium fluorescence; activation, % at 3 µM; 360,000 tested, 0.19% active; AID 624037, 2012; CHO-K1 hM5 cells; 0% DMSO wells, 100% maximal acetylcholine response;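 active = activation above the run's mean over test compounds plus 3 SD, cut at about 23% in these data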;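 also: signal is peak over basal fluorescence ratio across the kinetic read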
CHRM4 antagonist = human M4 muscarinic receptor antagonists, primary screen, CHO cells, Fluo-8 calcium fluorescence | 360,000 tested, 0.73% active | Muscarinic acetylcholine receptor M4 (Homo sapiens), P08173 | AID 624125, 2012 | inhibition, % at 3 µM | CHO-hM4 cells, ACh EC80;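 active = inhibition above its plate's cutoff, the mean inhibition of sample wells plus 3 SD, cut at about 27% in these data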;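 also: 0% = acetylcholine EC80 with DMSO and 100% = DMSO without agonist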
M5 antag = human M5 muscarinic receptor antagonists, primary screen, CHO cells, Fluo-8 calcium fluorescence; CHO-hM5 cells, ACh EC80; inhibition, % at 3 µM; 360,000 tested, 0.59% active; Muscarinic acetylcholine receptor M5 (Homo sapiens), P08912;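 active = inhibition above a per-plate cutoff, the mean of that plate's test compounds plus 3 SD, cut at about 27% in these data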;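 also: 0% = acetylcholine EC80 with DMSO and 100% = DMSO without agonist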
The depositor's hits bear a star. Compounds with a hit are over-represented: about 1.9% of the library has one in this group of screens.

NC(=O)CSc1nc(O)cc(=O)n1-c1ccccc1 was read as M4 ag 0.6, M5 PAM 1.5, M4 PAM 16.8*, M5 ag -0.9, CHRM4 antagonist 0.0 and M5 antag 2.1.
`Cc1cc(C)cc(NS(=O)(=O)c2cc(Br)cnc2N)c1` gave M4 ag 1.3, M5 PAM -3.0, M4 PAM -6.2, M5 ag -6.4, CHRM4 antagonist -2.3 and M5 antag 3.6.
For CCOc1ccccc1/C=C/c1onc(C)c1S(=O)(=O)N1CCC(C(=O)N2CCCCCC2)CC1 the results were M4 ag -0.3, M5 PAM -0.6, M4 PAM 2.3, M5 ag -3.2, CHRM4 antagonist -1.3 and M5 antag 2.6.
CCCc1cc(C(=O)NNC(=S)NCc2ccccc2)cs1 was read as M4 ag 1.8, M5 PAM -3.1, M4 PAM 8.3, M5 ag -1.7, CHRM4 antagonist -6.6 and M5 antag 4.3.
`CCN(C[C@H]1N[C@@](CC)(C(=O)OC)[C@H]2C(=O)N(Cc3ccccc3)C(=O)[C@@H]12)S(=O)(=O)c1ccc(OC(F)(F)F)cc1` gave M4 ag 6.3, M5 PAM -6.7, M4 PAM -9.7, M5 ag -2.2, CHRM4 antagonist -25.9 and M5 antag -8.6.
For COc1cccc(C2/C(=C(/O)c3ccc4c(c3)CC(C)O4)C(=O)C(=O)N2CC2CCCO2)c1 (stereo not drawn) the results were M4 ag 0.5, M5 PAM -1.8, M4 PAM 2.9, M5 ag -4.4, CHRM4 antagonist -9.9 and M5 antag 8.0.
`Cc1ccc(S(=O)(=O)NCCN2CCNC2=O)cc1` gave M4 ag 0.5, M5 PAM 10.0, M4 PAM 34.1*, M5 ag 3.7, CHRM4 antagonist -21.3 and M5 antag -9.0.
`Cc1cc(C)c(C#N)c(SCc2c(F)cccc2[N+](=O)[O-])n1` gave M4 ag -0.2, M5 PAM 5.1, M4 PAM -2.1, M5 ag -3.7, CHRM4 antagonist 11.3 and M5 antag -0.2.
CC1(C(=O)Nc2ccc3c(c2)OCO3)CCN1Cc1csc2ccccc12 (stereo not drawn) was read as M4 ag 3.4, M5 PAM -19.8, M4 PAM -12.3, M5 ag -2.5, CHRM4 antagonist 10.6 and M5 antag 13.0.
For COc1ccc(NC(=S)NC(NC(=O)c2cccc(C)c2)C(Cl)(Cl)Cl)c([N+](=O)[O-])c1 (stereo not drawn) the results were M4 ag 3.4, M5 PAM -7.3, M4 PAM 0.8, M5 ag 0.7, CHRM4 antagonist -2.7 and M5 antag -1.9.
Screening CSc1cccc(NC(=O)Nc2ccc(Cl)cc2)c1 returned M4 ag 9.3, M5 PAM -15.3, M4 PAM -8.9, M5 ag 7.7, CHRM4 antagonist 9.3 and M5 antag 31.0*.
For COc1ccc(OCCSc2nc3nc(C)cc(C)n3n2)cc1 the results were M4 ag -0.2, M5 PAM 1.4, M4 PAM -0.4, M5 ag 4.3, CHRM4 antagonist 4.7 and M5 antag 1.2.
For O=C(c1ccccc1)N1N=C(c2ccc(F)cc2)CC1(O)C(F)(F)F (stereo not drawn) the results were M4 ag -1.3, M5 PAM -1.1, M4 PAM -0.5, M5 ag -5.5, CHRM4 antagonist 0.7 and M5 antag 2.4.
Cc1cc2c(NCCc3ccccc3)ncnc2s1 was read as M4 ag 15.2, M5 PAM -23.4, M4 PAM -11.4, M5 ag 0.5, CHRM4 antagonist 11.8 and M5 antag 6.8.
Screening Cc1c(CN2CCC(CO)(CCOc3ccccc3)CC2)[nH]c2c(Cl)cccc12 returned M4 ag 14.7, M5 PAM 3.0, M4 PAM -14.7, M5 ag 1.2, CHRM4 antagonist 28.8* and M5 antag 10.0.
COc1ccc(C(=O)/C=C2\C(=O)Nc3ccc(Br)cc32)cc1 was read as M4 ag 5.4, M5 PAM 5.0, M4 PAM -8.7, M5 ag 13.6, CHRM4 antagonist 26.6* and M5 antag 11.6.
`N#CC(C#N)=C1C=C2C=C(N3CCCCCC3)CCC2CC1` (stereo not drawn) gave M4 ag 745.9*, M5 PAM -20.9, M4 PAM -23.0, M5 ag active, CHRM4 antagonist 96.0* and M5 antag 103.1*.
Screening COc1ccc(OC)c(NC(=O)COc2cc(O)c3c(c2)OC(C)(C)CC3=O)c1 returned M4 ag 3.7, M5 PAM -1.8, M4 PAM 5.2, M5 ag 0.3, CHRM4 antagonist -17.0 and M5 antag -0.1.
For CC1CCCCN1C(=O)CSc1nnc(-c2ccco2)n1CC1CCCO1 (stereo not drawn) the results were M4 ag 1.8, M5 PAM 0.1, M4 PAM 29.9*, M5 ag 2.3, CHRM4 antagonist 9.2 and M5 antag -0.1.
Screening CCOC(=O)c1[nH]ncc1CN1CCCC(C(=O)c2ccc(C(C)(C)C)cc2)C1 (stereo not drawn) returned M4 ag 3.0, M5 PAM 7.7, M4 PAM 10.6, M5 ag -7.0, CHRM4 antagonist -13.9 and M5 antag 1.5.
Cc1ccc(-c2noc(C3CCCN(C(=O)c4c(F)cccc4F)C3)n2)cc1 (stereo not drawn) was read as M4 ag 11.9, M5 PAM -10.1, M4 PAM 3.1, M5 ag 3.6, CHRM4 antagonist -0.8 and M5 antag 2.5.
CCCC1(c2ccccc2)NC(=O)N(CC(=O)NCc2ccc(OC)cc2)C1=O (stereo not drawn) was read as M4 ag 2.5, M5 PAM -1.2, M4 PAM 21.0*, M5 ag -3.8, CHRM4 antagonist 1.8 and M5 antag 1.7.
Screening CCOC(=O)C1(C)CCN1C(=O)COc1ccc(C(C)(C)C)cc1 (stereo not drawn) returned M4 ag 4.8, M5 PAM -2.3, M4 PAM 0.6, M5 ag 1.8, CHRM4 antagonist -11.1 and M5 antag -4.8.

Bioassay records deposited in PubChem by The Scripps Research Institute Molecular Screening Center.
